Reference: publication PMC7474130 (Journal of Pharmaceutical Analysis, 2020)
Where two headings read alike, the source gives them in different places.

How the values were obtained:
[1] = Stability of analytes in rat plasma under different storage conditions; assay type: in vitro ADME
In short: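 Blank rat plasma spiked at three QC concentrations, five replicates each. Plasma (100 μL) was precipitated with three volumes of acetonitrile plus IS, vortexed 5 min, centrifuged at 13,000 × g for 10 min at 4 °C, then dried under nitrogen. It was reconstituted in initial mobile phase and re-centrifuged. Extracts were held in the auto-sampler at 4 °C, then 3 μL injected. Quantitation used analyte/IS peak-area ratios on a 1/concentration2-weighted linear calibration.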

[2] = assay type: in vivo, Male Sprague-Dawley (SD) rats; settings: for Cmax / half-life: male, Sprague-Dawley, rat, po, 6.8 g/kg
In short: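 Untreated male SD rats (220 ± 20 g; six) were housed at 25 ± 3 °C and 45 ± 5% humidity with free access to food and water. Plasma was analysed by UHPLC-Q-Orbitrap-MS (IS, 1/concentration2-weighted calibration), with non-compartmental analysis.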

[3] = assay type: in vivo, Male Sprague-Dawley (SD) rats; settings: plasma; for AUC0-t / AUC0-∞: IM rats, oral ZSS aqueous extract 6.8 g/kg, mean ± SD, n = 6; for Cmax / Tmax / half-life: male, Sprague-Dawley, rat, po, 6.8 g/kg
In short: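 Male SD rats (220 ± 20 g) made insomniac with PCPA 400 mg/kg i.p. daily for three days (suspended in 0.5% CMC-Na); six rats. Plasma (3500 × g, 10 min, 4 °C) was held at −80 °C. Analysis used UHPLC-Q-Orbitrap-MS with internal standards and non-compartmental parameters.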

[4] = extracted plasma QC samples, 4 °C for 12 h (auto-sampler), high QC level
[5] = extracted plasma QC samples, 4 °C for 12 h (auto-sampler), low QC level
[6] = extracted plasma QC samples, 4 °C for 12 h (auto-sampler), middle QC level
[7] = rat plasma, Frozen for 30 days (−80 °C), high QC level
[8] = rat plasma, Frozen for 30 days (−80 °C), low QC level
[9] = rat plasma, Frozen for 30 days (−80 °C), middle QC level
[10] = rat plasma, Three freeze-thaw cycles, high QC level
[11] = rat plasma, Three freeze-thaw cycles, low QC level
[12] = rat plasma, Three freeze-thaw cycles, middle QC level
[13] = NC rats, oral ZSS aqueous extract 6.8 g/kg, plasma, mean ± SD, n = 6

Row | Stability, Accuracy (RE, %) [1, 4] [%] | Stability, Accuracy (RE, %) [1, 5] [%] | Stability, Accuracy (RE, %) [1, 6] [%] | Stability, Accuracy (RE, %) [1, 7] [%] | Stability, Accuracy (RE, %) [1, 8] [%] | Stability, Accuracy (RE, %) [1, 9] [%] | Stability, Accuracy (RE, %) [1, 10] [%] | Stability, Accuracy (RE, %) [1, 11] [%] | Stability, Accuracy (RE, %) [1, 12] [%] | AUC0-t [2, 13] [μg/L･h] | AUC0-∞ [2, 13] [μg/L･h] | Cmax ([2]; plasma) [ng/mL] | half-life ([2]; plasma) [min] | AUC0-t [3] [μg/L･h] | AUC0-∞ [3] [μg/L･h] | Cmax [3] [ng/mL] | Tmax [3] [min] | half-life [3] [min] | Compound | other results
1 | 7.71 | 14.88 | 3.35 | −1.99 | 14.76 | 9.58 | 8.75 | 11.85 | 9.48 | 1.08 ± 0.30 | 1.13 ± 0.27 | 1.98 ± 0.82 | 27 ± 10.2 | 0.91 ± 0.26 | 0.93 ± 0.28 | 2.48 ± 0.98 | 13.8 ± 5.4 | 24.6 ± 16.8 | COc1cc2c(cc1O)C(Cc1ccc(O)cc1)NCC2 (stereo not drawn) [Coclaurine, coclaurine] | Tmax [2, 13]: 16.2 ± 5.4 min
2 | 11.25 | −4.56 | −11.99 | 9.01 | −14.77 | 0.05 | 8.06 | −5.49 | 5.31 | 54.56 ± 21.90 | 69.51 ± 28.52 | 40.6 ± 12.7 | 190 ± 118 | 45.13 ± 24.46 | 51.87 ± 23.75 | 35.1 ± 13.7 | 12 ± 4.2 | 161 ± 76.8 | COc1ccc2c(c1O)-c1c(O)c(OC)cc3c1[C@H](C2)[N+](C)(C)CC3 [Magnoflorine, magnoflorine] | –
3 | – | – | – | – | – | – | – | – | – | – | – | – | – | – | – | – | – | – | COc1cc2oc(-c3ccc(O)cc3)cc(=O)c2c(O)c1[C@@H]1O[C@H](CO)[C@@H](O)[C@H](O)[C@H]1O [swertisin] | concentration in rat plasma ([2]; after oral administration of ZSS aqueous extract): too low for detection; content in bile and feces ([2]; after oral administration of ZSS aqueous extract, data not open): high content
